An excerpt weighted towards active compounds, which were near 1.8% of everything screened.
CHRM4 antagonist: human M4 muscarinic receptor antagonists, primary screen, CHO cells, Fluo-8 calcium fluorescence. Muscarinic acetylcholine receptor M4 (Homo sapiens), P08173. inhibition, % at 3 µM. CHO-hM4 cells, ACh EC80. 0.73% of 360,000 active;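 active = inhibition above its plate's cutoff, the mean inhibition of sample wells plus 3 SD, cut at about 27% in these data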;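 note: 0% = acetylcholine EC80 with DMSO and 100% = DMSO without agonist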
Target sequence (P08173 whole entry, looked up): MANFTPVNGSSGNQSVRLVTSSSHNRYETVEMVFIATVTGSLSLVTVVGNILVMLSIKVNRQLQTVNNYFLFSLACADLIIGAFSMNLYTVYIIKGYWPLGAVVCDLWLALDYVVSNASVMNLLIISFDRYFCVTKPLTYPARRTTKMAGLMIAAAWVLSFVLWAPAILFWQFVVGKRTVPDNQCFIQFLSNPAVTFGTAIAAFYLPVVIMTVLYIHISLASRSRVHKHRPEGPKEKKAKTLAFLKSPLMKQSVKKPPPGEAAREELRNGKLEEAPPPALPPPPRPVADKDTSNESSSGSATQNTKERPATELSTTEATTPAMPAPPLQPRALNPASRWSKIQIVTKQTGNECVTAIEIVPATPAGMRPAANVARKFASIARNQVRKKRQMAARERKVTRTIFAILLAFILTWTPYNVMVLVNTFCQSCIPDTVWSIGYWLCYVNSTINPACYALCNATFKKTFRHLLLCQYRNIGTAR
M4 ag: human M4 muscarinic receptor agonists, primary screen, CHO-K1 cells, Fluo-8 calcium fluorescence; CHO-K1 hM4/Gqi5; vehicle 0%, full acetylcholine response 100%; activation, % at 3 µM; 0.14% of 360,000 active;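 active = activation above the run mean over all test wells plus 3 SD, cut at about 32% in these data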;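 note: peak over basal fluorescence ratio per well then scaled between controls; 0% = DMSO wells and 100% = acetylcholine at EC100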
CHRM4 PAM: human M4 muscarinic receptor positive allosteric modulators, primary screen, CHO-K1 cells, Fluo-8 calcium fluorescence | Muscarinic acetylcholine receptor M4 (Homo sapiens), P08173 | CHO-K1 hM4/Gqi5, ACh EC20; 0% = ACh EC20, 100% = maximal ACh | activation, % at 3 µM | 0.4% of 360,000 active | AID 624126, 2012;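 active = activation above its plate's cutoff, the mean activation of sample wells plus 3 SD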
CHRM5 antagonist: human M5 muscarinic receptor antagonists, primary screen, CHO cells, Fluo-8 calcium fluorescence; Muscarinic acetylcholine receptor M5 (Homo sapiens), P08912; CHO-hM5 cells, ACh EC80; inhibition, % at 3 µM; 0.59% of 360,000 active; AID 624040, 2012;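 active = inhibition above a per-plate cutoff, the mean of that plate's test compounds plus 3 SD, cut at about 27% in these data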;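 note: 0% = acetylcholine EC80 with DMSO and 100% = DMSO without agonist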
CHRM5 PAM: human M5 muscarinic receptor positive allosteric modulators, primary screen, CHO-K1 cells, Fluo-8 calcium fluorescence; Muscarinic acetylcholine receptor M5 (Homo sapiens), P08912; CHO-K1 hM5, ACh EC20 PAM; 0% = ACh EC20, 100% = ACh EC100; activation, % at 3 µM; 0.3% of 360,000 active; AID 624038, 2012;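 active = activation above the run cutoff, the mean activation of all test compounds plus 3 SD, cut at about 18% in these data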
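Replicates: One well per compound, no replicates | System: Human M5 receptor in CHO-K1 cells | Benchmarks: Low control EC20 acetylcholine (0%), high control EC100 acetylcholine (100%) | Probe or stimulus: Acetylcholine, EC20 level | Times: Fluo-8 loading 80 min at 37 °C plus 30 min room temperature | Signal: Intracellular calcium via Fluo-8 fluorescence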
M5 ag: human M5 muscarinic receptor agonists, primary screen, CHO-K1 cells, Fluo-8 calcium fluorescence; activation, % at 3 µM; 0.19% of 360,000 active; CHO-K1 hM5 cells; 0% DMSO wells, 100% maximal acetylcholine response; AID 624037, 2012;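 active = activation above the run's mean over test compounds plus 3 SD, cut at about 23% in these data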;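 note: signal is peak over basal fluorescence ratio across the kinetic read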
* hit, by the source's call.

How did COc1cccc(N2CCN(C(=O)CC(C)(C)CC3=NS(=O)(=O)c4ccccc4N3)CC2)c1 do in these assays?
CHRM4 antagonist: 1.2; M4 ag: 25.5; CHRM4 PAM: -15.0; CHRM5 antagonist: 26.9*; CHRM5 PAM: -17.6; M5 ag: 2.4

Results for C[C@@H]1CN(Cc2nc(-c3cccs3)no2)C[C@H](C)O1 ?
CHRM4 antagonist: 27.2*; M4 ag: 0.9; CHRM4 PAM: 4.1; CHRM5 antagonist: 11.1; CHRM5 PAM: -9.5; M5 ag: -0.8

How did COc1cccc(-c2c(-c3cc(OC)cc(OC)c3)n(C)c3ccc(-c4cccc5[nH]ccc45)cc23)c1 do in these assays?
CHRM4 antagonist: 4.9; M4 ag: 0.1; CHRM4 PAM: -0.3; CHRM5 antagonist: 16.6; CHRM5 PAM: -19.5; M5 ag: 4.6

What do the screens show for `CN(CC(=O)Nc1ccc(F)c(F)c1F)C(=O)CCc1nc2sc3c(c2c(=O)[nH]1)CCCC3`?
CHRM4 antagonist: 4.8; M4 ag: 0.2; CHRM4 PAM: 0.8; CHRM5 antagonist: 2.9; CHRM5 PAM: 4.3; M5 ag: 1.6

Results for Cc1cn([C@H]2C[C@H](O)[C@@H](CCC(=O)NCCc3cccs3)O2)c(=O)[nH]c1=O ?
CHRM4 antagonist: 1.8; M4 ag: 0.9; CHRM4 PAM: 4.7; CHRM5 antagonist: -1.3; CHRM5 PAM: 2.2; M5 ag: 2.3

How did COc1cc(CN(C)c2ncnc3sccc23)ccc1OC(F)F do in these assays?
CHRM4 antagonist: -2.0; M4 ag: 8.4; CHRM4 PAM: -7.1; CHRM5 antagonist: -4.2; CHRM5 PAM: 0.3; M5 ag: 0.5

What do the screens show for `Cc1ccc(-n2nc(C)cc2NC(=O)c2ccc(C)s2)cc1`?
CHRM4 antagonist: 46.3*; M4 ag: -0.2; CHRM4 PAM: -34.0; CHRM5 antagonist: 20.1; CHRM5 PAM: -13.8; M5 ag: -11.7

What do the screens show for `CC(=NNc1nc2ccccc2s1)c1ncccn1`?
CHRM4 antagonist: 48.1*; M4 ag: 12.3; CHRM4 PAM: -0.4; CHRM5 antagonist: 15.6; CHRM5 PAM: 0.6; M5 ag: 11.4

How did Cc1ccc(S(=O)(=O)NCCSc2nnnn2-c2ccc(C(N)=O)cc2)cc1 do in these assays?
CHRM4 antagonist: -11.8; M4 ag: 2.2; CHRM4 PAM: -1.4; CHRM5 antagonist: 4.2; CHRM5 PAM: -10.7; M5 ag: 0.4

Results for C(=C\c1ccccc1)/CN1CCN(C(c2nnnn2C2CCCCC2)C2CC2)CC1 (configuration not stated) ?
CHRM4 antagonist: -4.9; M4 ag: 1.0; CHRM4 PAM: -3.5; CHRM5 antagonist: 4.9; CHRM5 PAM: -13.7; M5 ag: -7.1

What do the screens show for `CCCCn1nnnc1C(c1ccnc2ccccc12)N1CCN(C/C=C/c2ccccc2)CC1` (configuration not stated)?
CHRM4 antagonist: 22.7; M4 ag: 1.4; CHRM4 PAM: -14.0; CHRM5 antagonist: 36.5*; CHRM5 PAM: -22.5; M5 ag: -7.7

Results for CN(CCc1cn[nH]c1)C(=O)C1CCC(=O)N(CC2CCCCC2)C1 (configuration not stated) ?
CHRM4 antagonist: -2.1; M4 ag: 1.4; CHRM4 PAM: 10.7; CHRM5 antagonist: -0.9; CHRM5 PAM: 9.8; M5 ag: -3.5

What do the screens show for `CN1CCN(C(c2ccccc2)c2ccc(Cl)cc2)CC1` (configuration not stated)?
CHRM4 antagonist: 24.0; M4 ag: 4.6; CHRM4 PAM: -17.2; CHRM5 antagonist: 21.0; CHRM5 PAM: -19.0; M5 ag: -0.3

Results for C[C@H](CO)N1C[C@H](C)[C@@H](CN(C)C(=O)NC2CCCCC2)Oc2c(NS(=O)(=O)c3ccc(F)cc3)cccc2C1=O ?
CHRM4 antagonist: -2.8; M4 ag: 1.0; CHRM4 PAM: 12.7; CHRM5 antagonist: 11.9; CHRM5 PAM: -1.9; M5 ag: -0.7

Results for CN(C)S(=O)(=O)c1cccc(NC(=O)c2ccc(COc3ccccc3)cc2)c1 ?
CHRM4 antagonist: 21.7; M4 ag: 24.5; CHRM4 PAM: -18.2; CHRM5 antagonist: 26.9*; CHRM5 PAM: -21.9; M5 ag: 8.1

How did Cc1noc(C)c1CCC(=O)N1CCCC(N2CCN(c3ccc(F)cc3)CC2)C1 (configuration not stated) do in these assays?
CHRM4 antagonist: -2.9; M4 ag: 2.0; CHRM4 PAM: 5.0; CHRM5 antagonist: 3.0; CHRM5 PAM: -4.8; M5 ag: -2.2

What do the screens show for `C=CCNc1ncnc2c1ncn2[C@H]1CN(Cc2cccs2)C[C@@H](CO)O1`?
CHRM4 antagonist: -12.7; M4 ag: 1.5; CHRM4 PAM: 2.5; CHRM5 antagonist: 10.2; CHRM5 PAM: -4.0; M5 ag: 0.2

What do the screens show for `Cc1cccc(NC(=O)Nc2ccc(Cl)cc2)n1`?
CHRM4 antagonist: -0.2; M4 ag: 0.6; CHRM4 PAM: -0.5; CHRM5 antagonist: 0.1; CHRM5 PAM: -0.7; M5 ag: 0.6

Results for COc1ccc2c(c1)N(C[C@H](C)CN(C)C)c1ccccc1S2 ?
CHRM4 antagonist: 54.0*; M4 ag: 9.0; CHRM4 PAM: -17.3; CHRM5 antagonist: 60.3*; CHRM5 PAM: -18.9; M5 ag: 0.2

Results for CCOc1ccccc1/C=N/NC(=O)c1nnn(-c2nonc2N)c1CN1CCCC1 ?
CHRM4 antagonist: -10.5; M4 ag: 3.4; CHRM4 PAM: -3.4; CHRM5 antagonist: -14.7; CHRM5 PAM: 5.0; M5 ag: -2.7

How did Fc1cccc(F)c1/C=N/NC(=S)Nc1cccnc1 do in these assays?
CHRM4 antagonist: 11.3; M4 ag: 0.4; CHRM4 PAM: -3.4; CHRM5 antagonist: 5.7; CHRM5 PAM: -2.6; M5 ag: -3.0

Results for Cc1ccc(-n2c(C)cc(/C=C3\NC(=O)NC3=O)c2C)c(C)c1 ?
CHRM4 antagonist: 34.9*; M4 ag: -1.4; CHRM4 PAM: -24.2; CHRM5 antagonist: -1.3; CHRM5 PAM: 0.0; M5 ag: -6.0

How did COC(=O)[C@@]1(Sc2ccc(C)cc2)CC(=O)N(c2ccccc2)[C@@H]1c1ccccc1 do in these assays?
CHRM4 antagonist: 39.9*; M4 ag: 18.2; CHRM4 PAM: -12.9; CHRM5 antagonist: 30.3*; CHRM5 PAM: -21.9; M5 ag: -1.7

How did NS(=O)(=O)c1ccc(CCNCc2cc(Br)ccc2OCc2ccccc2F)cc1 do in these assays?
CHRM4 antagonist: 27.7*; M4 ag: 29.8; CHRM4 PAM: -15.8; CHRM5 antagonist: 28.4*; CHRM5 PAM: -20.1; M5 ag: 0.4

Results for Cc1cccc(N(Cc2ccccc2)C(=O)c2cccc(S(=O)(=O)N3CC(C)OC(C)C3)c2)c1 (configuration not stated) ?
CHRM4 antagonist: -5.3; M4 ag: 5.6; CHRM4 PAM: -7.3; CHRM5 antagonist: 8.8; CHRM5 PAM: -6.1; M5 ag: -4.2

Screening results from PubChem.
